Screens as filed in PubChem.
T cruzi inh – T. cruzi replication inhibition. T. cruzi beta-gal in NIH3T3, luminescence, 90 h. inhibition, % (no concentration beside the values). 300,000 compounds, 1.4% hits. AID 1885;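 active = mean inhibition across valid replicates above about 55%, limit read from the data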;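 also: signal also drops with host cell toxicity which is not excluded here; 0% = plate median of DMSO wells and 100% = zero luminescence signal; higher percent means less beta-gal luminescence so fewer parasites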
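Test system: β-gal T. cruzi (Tulahuen C4) inside NIH/3T3 cells / Quantity: 5,000 cells/well / Measured by: luminescence from GalScreen with 0.05% NP40, read after 60 min / Medium: DMEM plus 2% FBS / Measure: parasite load inhibition, % / Reagent: Tulahuen C4 trypomastigotes, 5000/well / Schedule: co-culture of at least 90 h after 3 h attachment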
HDAC3 inhib – blocks human histone deacetylase 3; O15379; 320,000 compounds, 0.15% hits; recombinant HDAC3, fluorogenic peptide/trypsin coupled, fluorescence; inhibition, % at 8.3 µM; in the data active = inhibition above about 26%, passing the limit was not always enough
Target sequence (O15379 whole entry, looked up): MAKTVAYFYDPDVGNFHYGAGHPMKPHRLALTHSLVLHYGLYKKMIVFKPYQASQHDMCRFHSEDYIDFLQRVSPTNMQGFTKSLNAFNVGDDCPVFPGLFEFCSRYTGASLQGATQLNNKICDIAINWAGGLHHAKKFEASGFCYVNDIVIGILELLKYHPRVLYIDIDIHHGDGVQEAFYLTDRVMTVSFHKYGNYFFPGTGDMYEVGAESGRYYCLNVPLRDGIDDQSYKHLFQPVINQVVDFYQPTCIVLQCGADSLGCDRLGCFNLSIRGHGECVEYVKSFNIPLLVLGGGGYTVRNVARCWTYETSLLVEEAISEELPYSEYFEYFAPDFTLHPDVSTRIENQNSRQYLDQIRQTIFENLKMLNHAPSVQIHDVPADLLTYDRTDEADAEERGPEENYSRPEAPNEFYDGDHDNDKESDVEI
PolyA inh – yeast polyadenylation inhibition; S. cerevisiae SKY197-pL101 polyadenylation reporter, beta-gal luminescence; efflux-impaired pdr1/pdr3 knockout yeast; score 100 = 6 SD above DMSO; activity score, % at 12 µM; 300,000 compounds, 0.02% hits; AID 1875;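 active = lowest replicate activity score at least 50, where 100 means six control SD above control mean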;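 also: yeast exposed to compound for 9 h at 30 °C; higher score means more reporter readthrough which indicates perturbed polyadenylation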
Efflux pump mplx – antifungal efflux pump inhibition, Nile Red retention; S. cerevisiae Candida pump triplex; 330,000 compounds, 0.44% hits; inhibition, % at 10 µM;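 active = plate passing quality check with inhibition over a set limit, or well fluorescence over plate mean plus 4 SD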;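 also: Nile Red retained in pooled yeast measured as flow cytometry median fluorescence; 0% = buffer negative control and 100% = Enniatin B positive control; higher means more Nile Red kept so more efflux inhibition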
AI-2 QS mod – modulators of Vibrio harveyi AI-2 quorum sensing system | 300,000 compounds, 0.4% hits | Vibrio harveyi JMH597 AI-2 luminescence/OD600 ratio, 9 h; hits give low values; strain lacks LuxN and CqsS sensors; 0 = neutral-control median | AID 2094 | activity change, % at 7.5 µM; in the data active = activity change below about -75%, passing the limit was not always enough;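 also: luminescence divided by OD600 gain over 9 h not by final OD600 alone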
Cmpd fluor yeast – counter-screen for efflux pump inhibitors: compound fluorescence | S. cerevisiae AD/pABC3, flow cytometry | fluorescence ratio to DMSO, % at 10 µM | shares compounds with Efflux pump mplx | 1,700 compounds, 4% hits;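 active = fluorescence ratio to DMSO above its plate's cutoff, the plate mean ratio plus 5 SD, cut at about 210% in these data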;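 also: unstained yeast with no Nile Red so the signal is compound autofluorescence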
Mdr1 pump inh – blocks the Candida albicans Mdr1 efflux pump in yeast. S. cerevisiae AD/CaMDR1, Nile Red efflux, flow cytometry. 1,700 compounds, 1% hits. shares compounds with Efflux pump mplx. AID 588518. inhibition, % at 10 µM; in the data active = inhibition above about 26%;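 also: 0% = DMSO vehicle and 100% = reference inhibitor; higher means more Nile Red retained so more efflux inhibition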
Cdr2 pump inh – inhibitors of Candida albicans Cdr2 efflux pump; shares compounds with Efflux pump mplx; S. cerevisiae AD/CaCDR2, Nile Red retention, flow cytometry; Nile Red retention ratio vs DMSO, % at 10 µM; 1,700 compounds, 4% hits; AID 588520; in the data active = Nile Red retention ratio vs DMSO above about 190%;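 also: higher ratio means more blocking of Cdr2 efflux of the dye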
CaCdr1 efflux inh – blocks the Candida albicans Cdr1 efflux pump in yeast. inhibition, % at 10 µM. AID 588522. shares compounds with Efflux pump mplx. S. cerevisiae AD/CaCDR1, Nile Red efflux, flow cytometry. 1,700 compounds, 1% hits;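 active = inhibition above the screen-wide mean plus twice its standard deviation, cut at about 32% in these data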
Numbers without * were called inactive; ? = inconclusive; · = no result given. Most compounds without a hit are left out; they make up all but 2.2% or so of the library.

SMILES	T cruzi inh	HDAC3 inhib	PolyA inh	Efflux pump mplx	AI-2 QS mod	Cmpd fluor yeast	Mdr1 pump inh	Cdr2 pump inh	CaCdr1 efflux inh
CC1C(=O)CC(c2ccccc2)N(C)C1c1ccccc1 (configuration not stated)	0	1	-4	0	27	·	·	·	·
COc1ncccc1C(=O)NC1CCCc2c1cnn2-c1cc(C)cc(C)c1 (configuration not stated)	18	-6	-25	0	·	100	0	108	0
COc1ccc(Cn2ccnc2)cc1Br	20	1	23	0	9	·	·	·	·
CC1(C(=O)N/N=C/c2ccc([N+](=O)[O-])o2)CC1(Br)Br (configuration not stated)	50	10	-2	0	-67	·	·	·	·
COC(=O)C1NC(=O)N2C(C(=O)OC)C(C)(C)S[C@H]12 (some centres not stated)	-24	-3	-7	·	16	·	·	·	·
C=CCNC(=S)N1CCC(C(=O)c2ccc(Cl)cc2)CC1	-5	1	1	0	25	·	·	·	·
N#Cc1ccc(OCC(=O)N2CCN(c3ccc(C(F)(F)F)cn3)CC2)cc1	·	3	·	0.8*	·	109	0	108	0
CCc1ccc(C2=NN(S(C)(=O)=O)C(c3cccs3)C2)cc1 (configuration not stated)	?	-3	-8	3.0*	32	125	1	151	1
Cc1cc2oc(=O)c(CC(=O)NCCCN(C)C)c(C)c2c2occ(C(C)(C)C)c12	59*	-24	7	0.9*	5	108	0	89	0
Cc1ccc(CNC(=O)CCCn2nc(C)c3c(C)n(-c4ccccc4)nc3c2=O)cc1	1	-4	8	0	15	111	0	108	0
C[C@H](CO)N1C[C@H](C)[C@@H](CN(C)Cc2ccc(C(=O)O)cc2)Oc2ccc(NS(C)(=O)=O)cc2C1=O	·	-2	·	0	·	·	·	·	·
COc1ccccc1C(=O)NC(=O)COC(=O)c1cccc(NC(C)=O)c1	-13	0	8	0	6	·	·	·	·
O=C(COC(=O)[C@@H]1CCCN1C(=O)c1cccs1)Nc1cccc(Cl)c1	·	1	·	0	·	·	·	·	·
O=C1OC(c2ccc(Cl)cc2)=N/C1=C\C=C\c1ccco1	-2	?	-7	0	16	·	·	·	·
CN(C(=O)Cn1cc([N+](=O)[O-])ccc1=O)C1CCCCC1	·	1	·	0	·	·	·	·	·
CC1(C2CC2)NC(=O)N(CC(=O)Nc2ccc(F)cc2F)C1=O (configuration not stated)	·	3	·	0	·	·	·	·	·
COc1ccc(S(=O)(=O)N2CCOC2CNC(=O)C(=O)NCc2ccccc2OC)cc1 (configuration not stated)	0	-1	20	1.1*	17	102	0	96	0
c1ccc(-c2nnc(-c3c[nH]c4ccccc34)nc2-c2ccccc2)cc1	31	5	9	0	16	·	·	·	·
COc1ccccc1CCNC(=O)c1ccc(NC(=O)CC2SC(N3CCCCC3)=NC2=O)cc1 (configuration not stated)	·	0	·	0	·	·	·	·	·
COc1ccc(OCc2cc(C(=O)NC(C)Cc3ccccn3)no2)c(Cl)c1 (configuration not stated)	-3	6	-9	1.6*	17	108	0	96	0
Cc1ccc2ccccc2[n+]1CCCS(=O)(=O)[O-]	10	-4	-3	0	9	·	·	·	·
NC(=S)N=Nc1c(O)n(Cc2ccc(F)cc2)c2ccccc12	46	·	19	0	13	·	·	·	·
CS(=O)(=O)c1ccc(Cl)c(NC(=O)CSc2n[nH]c(-c3cccs3)n2)c1	·	-1	·	0	·	·	·	·	·
O=C1C(Cc2ccccc2)Nc2ncnc(N3CCN(c4ccccc4)CC3)c2N1Cc1ccc(Cl)cc1 (configuration not stated)	35	5	-19	104*	15	104	109*	101	89*
